The target in assay [1] is Akt^PH (human recombinant AKT1) (Homo sapiens, UniProt P31749). The assay can be described thus: SPR ligand competition: Akt binding to vesicular PtdIns.
The target in the next assay is SIN1^PH (Homo sapiens, UniProt Q9BPZ7). Kind of assay: SPR ligand competition: SIN1^PH binding to vesicular PtdIns.
For another assay, the target named is T1, PBD1 of PPIP5K1 (Homo sapiens, UniProt Q6PFW1).
T1 sequence (Q6PFW1 382-917): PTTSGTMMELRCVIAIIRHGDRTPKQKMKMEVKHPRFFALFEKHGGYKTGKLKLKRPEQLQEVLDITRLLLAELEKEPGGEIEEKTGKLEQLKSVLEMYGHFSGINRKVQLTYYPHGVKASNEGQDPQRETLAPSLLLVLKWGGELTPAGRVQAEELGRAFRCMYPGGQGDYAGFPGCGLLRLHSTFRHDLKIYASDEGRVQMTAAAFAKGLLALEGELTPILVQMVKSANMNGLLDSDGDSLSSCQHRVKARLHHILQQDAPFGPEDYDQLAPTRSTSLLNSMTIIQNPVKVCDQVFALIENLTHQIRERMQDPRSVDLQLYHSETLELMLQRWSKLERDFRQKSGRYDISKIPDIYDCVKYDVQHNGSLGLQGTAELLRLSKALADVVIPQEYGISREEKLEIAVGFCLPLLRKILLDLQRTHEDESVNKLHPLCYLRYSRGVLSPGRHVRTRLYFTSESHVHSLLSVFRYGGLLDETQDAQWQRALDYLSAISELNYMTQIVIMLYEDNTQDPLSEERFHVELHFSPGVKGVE
Kind of assay: SPR ligand competition: PBD1 binding to vesicular PtdIns. The conditions noted are these: for fold lower affinity for PBD1 than InsP6 and 5-InsP7: from IC50 values.

For a further assay, the target named is T2, GRP1^PH (Mus musculus, UniProt O08967).
T2 sequence (O08967 261-387 limits assumed): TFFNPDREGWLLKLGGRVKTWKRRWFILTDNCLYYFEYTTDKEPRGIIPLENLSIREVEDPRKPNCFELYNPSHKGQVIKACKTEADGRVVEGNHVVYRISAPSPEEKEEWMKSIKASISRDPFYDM
Kind of assay: SPR ligand competition: GRP1^PH association with PtdIns. The conditions noted are these: Supplementary Figure S2. It counts as binding. A digest of the protocol: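 GRP1 PH domain expressed in E. coli BL21(DE3) at 37 °C in ampicillin LB, induced overnight at 25 °C with 1 mM IPTG at D600 0.6, lysed in imidazole-containing Hepes pH 8 buffer. SPR: protein injected at 5 μl/min over immobilized PtdIns(3,4,5)P3-containing lipid vesicles in 100 mM KCl, 10 mM NaH2PO4, 1 mM MgCl2, 25 mM Hepes pH 7.2. Signal corrected against control vesicles lacking the phosphoinositide.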

A further assay relates to NIH 3T3 cells. The assay can be described thus: [3H]inositol lipid and inositol phosphate levels in NIH 3T3 cells by HPLC. It counts as cell-based. A digest of the protocol: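 NIH 3T3 cells in DMEM with 10 % FBS and 1 mM pyruvate (37 °C, 5 % CO2), [3H]inositol-labelled, serum-starved 3 h in Hepes-buffered saline-glucose medium pH 7.4. Treatment: vehicle or PDGF for 5 min, or fresh medium with or without 0.2 M sorbitol. Reactions quenched; lipids or inositol phosphates extracted and quantified by HPLC as % of total. PDGF data: mean ± S.E.M., three experiments.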

The next assay has as its system mouse embryo fibroblasts. Conditions: 5 min stimulation with IGF-1, serum starved overnight; cited from earlier work.
Setting [2] is: 30 min hyperosmotic stress, 0.2 M sorbitol.

Where only a bound is given, the exact number is not on record here.

SIN1^PH, sequence (Q9BPZ7 358-522): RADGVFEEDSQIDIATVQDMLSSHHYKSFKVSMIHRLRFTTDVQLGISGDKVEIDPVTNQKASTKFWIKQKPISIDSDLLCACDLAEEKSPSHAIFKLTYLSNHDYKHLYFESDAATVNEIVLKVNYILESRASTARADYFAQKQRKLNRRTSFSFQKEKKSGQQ
Akt^PH (human recombinant AKT1), sequence (P31749 5-108 limits assumed): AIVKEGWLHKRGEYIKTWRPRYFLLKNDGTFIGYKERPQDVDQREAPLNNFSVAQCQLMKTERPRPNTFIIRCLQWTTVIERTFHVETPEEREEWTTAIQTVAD

Usually IC50 stands for the concentration that inhibits the measured activity by half. For the compound `O=P(O)(O)O[C@@H]1[C@@H](OP(=O)(O)O)[C@@H](OP(=O)(O)O)[C@@H](OP(=O)(O)OP(=O)(O)O)[C@H](OP(=O)(O)O)[C@H]1OP(=O)(O)O` [1-InsP7], the half-inhibitory concentration (IC50) in assay [1] was 45 µM; on SIN1^PH, more than 100 µM; at PBD1 of PPIP5K1 it was 43 µM. Besides, the “fold lower affinity for PBD1 than InsP6 and 5-InsP7” value at PBD1 of PPIP5K1 was 6–7 fold.

For `O=P(O)(O)O[C@H]1[C@@H](OP(=O)(O)O)[C@H](OP(=O)(O)O)[C@@H](OP(=O)(O)OP(=O)(O)O)[C@H](OP(=O)(O)O)[C@H]1OP(=O)(O)O` [5-InsP7], the IC50 in assay [1] is 7 µM; on SIN1^PH, 3.7 µM; at PBD1 of PPIP5K1, 5 µM. The “inhibition of GRP1^PH association with PtdIns(3,4,5)P3, relative potency” value on GRP1^PH is “only marginally more potent than InsP6”.

As for `O=P(O)(O)O[C@H]1[C@H](OP(=O)(O)O)[C@@H](OP(=O)(O)O)[C@H](OP(=O)(O)O)[C@@H](OP(=O)(O)O)[C@H]1OP(=O)(O)O` [InsP6], the half-maximal inhibitory concentration (IC50) in assay [1] amounted to 14 µM; on SIN1^PH, 6 µM; on PBD1 of PPIP5K1, 7 µM.

Regarding `O=P(O)(O)O[C@@H]1[C@@H](OP(=O)(O)O)[C@H](OP(=O)(O)OP(=O)(O)O)[C@@H](OP(=O)(O)O)[C@H](OP(=O)(O)OP(=O)(O)O)[C@@H]1OP(=O)(O)O` [InsP8, bis-diphosphoinositol tetrakisphosphate], the results for the IC50 (in assay [1]; at SIN1^PH; on PBD1 of PPIP5K1) were more than 50 µM, more than 100 µM and 32 µM, respectively. Further, the “fold lower affinity for PBD1 than InsP6 and 5-InsP7” value on PBD1 of PPIP5K1 is given as 6–7 fold.

Turning to `OC[C@@H](O)[C@@H](O)[C@H](O)[C@@H](O)CO` [sorbitol], in the assay on NIH 3T3 cells (setting [2]), the “elevation of PtdIns(3,4,5)P3 levels” value was determined as 4.5 fold and the “increase in InsP8 concentration” value is 4.5 fold.

In the case of IGF-1: insulin-like growth factor 1, the “increase in levels of InsP6 and InsP7” value with mouse embryo fibroblasts was 2 fold.

For PDGF, the “increase in levels of PtdIns(3,4,5)P3” value with NIH 3T3 cells (5 min stimulation with 50 ng/ml PDGF, 3 h serum starved) is recorded as 2 fold.

Source of the values: publication PMC3931004 (The Biochemical journal, 2013).
